# According to ChEMBL document CHEMBL1142259, “Design and synthesis of novel potent and selective integrin alphanubeta3 antagonists--novel synthetic routes to isoquinolinone, benzoxazinone, and quinazolinone acetates” (Bioorg Med Chem Lett, 2008):
# Experiments:
# Integrin alpha-V/beta-3 = Integrin alpha-V/beta-3 (Homo sapiens, UniProt P05106+P06756); assay: Displacement of vitronectin from integrin alphavbeta3 receptor; assay type: protein-complex assay
# Procedure, shortened: (§1)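 Ligand displacement from the isolated integrin receptor: vitronectin for αvβ3 and fibrinogen for αIIbβ3. IC50 reported as the mean of three experiments. Intra-assay variation <10%; inter-assay variation < factor 2.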
# [1] = target: Integrin alpha-IIb/beta-3 (Homo sapiens, UniProt P05106+P08514); assay: Displacement of fibrinogen from integrin alpha2bbeta3 receptor; assay type: protein-complex assay; procedure, shortened: as §1
# [2] = target: Integrin alpha-5/beta-1 (Homo sapiens) (UniProt P05556+P08648); assay: Inhibition of integrin alpha5beta1 receptor mediated cellular binding to fibronectin at 10 uM; assay type: protein-complex assay
# [3] = Apparent permeability across human Caco-2 cells; assay type: ADME, cell-based
# Procedure, shortened: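 Apparent permeability coefficient (Papp) measured in Caco-2 monolayers. n = 2, intra-assay variation <20%. Papp >2e-7 cm/s is classed as medium transport and >2e-6 cm/s as high transport.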
# Integrin alpha-V/beta-3, sequence (P05106 27-788 limits assumed): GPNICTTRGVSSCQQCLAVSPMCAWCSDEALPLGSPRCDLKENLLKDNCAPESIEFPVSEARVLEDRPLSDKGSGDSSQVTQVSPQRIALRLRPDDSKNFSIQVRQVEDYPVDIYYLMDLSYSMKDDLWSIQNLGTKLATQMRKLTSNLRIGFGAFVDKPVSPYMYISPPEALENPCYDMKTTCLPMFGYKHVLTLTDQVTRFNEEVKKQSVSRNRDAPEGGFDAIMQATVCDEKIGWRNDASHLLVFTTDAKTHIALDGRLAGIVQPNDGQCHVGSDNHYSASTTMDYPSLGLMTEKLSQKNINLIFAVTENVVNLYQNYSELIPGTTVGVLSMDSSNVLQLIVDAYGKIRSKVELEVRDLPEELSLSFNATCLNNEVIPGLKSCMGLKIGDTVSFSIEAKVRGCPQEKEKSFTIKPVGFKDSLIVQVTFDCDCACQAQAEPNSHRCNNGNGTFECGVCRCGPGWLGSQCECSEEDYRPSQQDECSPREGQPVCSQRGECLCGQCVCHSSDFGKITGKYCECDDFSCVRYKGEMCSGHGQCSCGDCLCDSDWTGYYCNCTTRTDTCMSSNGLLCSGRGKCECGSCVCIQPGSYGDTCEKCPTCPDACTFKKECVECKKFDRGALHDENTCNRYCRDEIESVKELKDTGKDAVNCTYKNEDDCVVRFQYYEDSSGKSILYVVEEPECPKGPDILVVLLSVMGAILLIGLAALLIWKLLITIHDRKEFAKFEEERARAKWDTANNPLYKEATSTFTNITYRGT
# Integrin alpha-V/beta-3, sequence (P06756 31-889 limits assumed): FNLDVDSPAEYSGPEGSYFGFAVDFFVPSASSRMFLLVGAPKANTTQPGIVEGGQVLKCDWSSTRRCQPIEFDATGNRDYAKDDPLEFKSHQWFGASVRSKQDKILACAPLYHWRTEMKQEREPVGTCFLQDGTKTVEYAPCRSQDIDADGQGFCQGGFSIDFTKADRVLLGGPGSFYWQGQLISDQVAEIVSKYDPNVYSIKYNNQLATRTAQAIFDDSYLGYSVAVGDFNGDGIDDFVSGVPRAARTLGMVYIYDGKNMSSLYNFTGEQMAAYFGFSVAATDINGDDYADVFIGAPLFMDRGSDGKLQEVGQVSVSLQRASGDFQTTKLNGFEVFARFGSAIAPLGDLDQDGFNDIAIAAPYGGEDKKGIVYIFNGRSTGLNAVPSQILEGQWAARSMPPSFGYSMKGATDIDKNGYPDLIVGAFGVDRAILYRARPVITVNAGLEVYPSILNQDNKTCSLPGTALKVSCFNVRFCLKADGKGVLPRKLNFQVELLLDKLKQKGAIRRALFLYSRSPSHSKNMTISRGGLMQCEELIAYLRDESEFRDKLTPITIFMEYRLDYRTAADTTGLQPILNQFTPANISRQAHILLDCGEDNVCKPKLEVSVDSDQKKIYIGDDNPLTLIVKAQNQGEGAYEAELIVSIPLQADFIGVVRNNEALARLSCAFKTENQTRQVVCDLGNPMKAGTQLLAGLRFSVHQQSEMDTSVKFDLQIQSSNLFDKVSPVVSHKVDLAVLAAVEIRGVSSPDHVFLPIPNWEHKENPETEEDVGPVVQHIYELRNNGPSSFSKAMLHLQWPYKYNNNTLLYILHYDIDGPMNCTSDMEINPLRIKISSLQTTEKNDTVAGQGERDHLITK
# Integrin alpha-V/beta-3, sequence (P06756 891-1048 limits assumed): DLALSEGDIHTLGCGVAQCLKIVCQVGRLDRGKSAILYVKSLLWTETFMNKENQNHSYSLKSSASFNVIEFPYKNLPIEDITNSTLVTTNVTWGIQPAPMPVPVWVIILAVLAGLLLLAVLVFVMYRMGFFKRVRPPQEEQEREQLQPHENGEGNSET
# Integrin alpha-IIb/beta-3, sequence (P05106 27-788 limits assumed): as the sequence (P05106 27-788 limits assumed) above
# Integrin alpha-IIb/beta-3, sequence (P08514 32-887 limits assumed): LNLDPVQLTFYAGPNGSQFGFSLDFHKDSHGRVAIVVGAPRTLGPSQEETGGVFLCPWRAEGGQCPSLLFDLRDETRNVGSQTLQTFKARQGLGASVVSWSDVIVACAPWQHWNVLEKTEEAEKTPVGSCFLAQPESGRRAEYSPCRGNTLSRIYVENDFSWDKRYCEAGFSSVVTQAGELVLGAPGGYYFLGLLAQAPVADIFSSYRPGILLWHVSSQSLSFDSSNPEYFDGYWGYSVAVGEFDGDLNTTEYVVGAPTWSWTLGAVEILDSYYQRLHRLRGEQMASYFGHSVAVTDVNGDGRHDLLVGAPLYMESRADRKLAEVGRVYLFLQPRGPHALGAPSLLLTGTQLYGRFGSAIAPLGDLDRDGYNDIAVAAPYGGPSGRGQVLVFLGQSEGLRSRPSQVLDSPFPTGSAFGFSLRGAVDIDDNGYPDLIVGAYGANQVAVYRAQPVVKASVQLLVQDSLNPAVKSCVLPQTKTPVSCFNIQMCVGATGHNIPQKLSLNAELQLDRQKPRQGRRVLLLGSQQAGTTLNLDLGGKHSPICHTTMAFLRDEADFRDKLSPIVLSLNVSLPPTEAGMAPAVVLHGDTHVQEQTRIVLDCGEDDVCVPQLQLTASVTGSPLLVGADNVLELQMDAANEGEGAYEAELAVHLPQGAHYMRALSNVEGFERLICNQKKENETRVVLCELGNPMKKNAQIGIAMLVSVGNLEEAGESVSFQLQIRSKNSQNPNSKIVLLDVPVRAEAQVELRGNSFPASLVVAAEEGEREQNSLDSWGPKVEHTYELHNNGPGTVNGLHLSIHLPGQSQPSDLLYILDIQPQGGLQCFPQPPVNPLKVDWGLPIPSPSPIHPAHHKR
# Integrin alpha-IIb/beta-3, sequence (P08514 891-1039 limits assumed): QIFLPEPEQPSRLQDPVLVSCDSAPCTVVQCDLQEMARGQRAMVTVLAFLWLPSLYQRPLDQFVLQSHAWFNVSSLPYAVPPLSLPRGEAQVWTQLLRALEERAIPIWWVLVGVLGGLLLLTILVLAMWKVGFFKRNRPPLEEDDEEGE
IC50 (Integrin alpha-V/beta-3),SMILES,other results
4.2 nM,O=C(O)CC1OC(=O)N(CC(=O)NCc2ccc(Nc3nc4ccccc4[nH]3)cc2)c2ccccc21 (centres undefined),IC50 [1]: > 10000 nM; inhibition [2]: 8%; Papp [3]: 3.48 ×10⁻⁶ cm/s
27 nM,O=C(O)CCC1CC(=O)N(CC(=O)NCC2CCC(Nc3nc4ccccc4[nH]3)CC2)c2ccccc21 (centres undefined),
10000 nM,O=C(O)CC1CN(CC(=O)NCc2ccc(Nc3nc4ccccc4[nH]3)cc2)C(=O)c2ccccc21 (centres undefined),
5000 nM,O=C(O)CCC1CC(=O)N(CC(=O)NCc2ccc(Nc3nc4ccccc4[nH]3)cc2)c2ccccc21 (centres undefined),
10000 nM,O=C(O)CC1CN(CC(=O)NCC2CCC(Nc3nc4ccccc4[nH]3)CC2)C(=O)c2ccccc21 (trans isomer),
37 nM,O=C(O)CC1NC(=O)N(CC(=O)NCc2ccc(Nc3nc4ccccc4[nH]3)cc2)c2ccccc21 (centres undefined),
11 nM,O=C(O)CC1CCN(CC(=O)NCC2CCC(Nc3nc4ccccc4[nH]3)CC2)C(=O)c2ccccc21 (centres undefined),
7.4 nM,O=C(O)CC1CC(=O)N(CC(=O)NCC2CCC(Nc3nc4ccccc4[nH]3)CC2)c2ccccc21 (trans isomer),
4.4 nM,O=C(O)CC1CCC(=O)N(CC(=O)NCc2ccc(Nc3nc4ccccc4[nH]3)cc2)c2ccccc21 (centres undefined),
122 nM,O=C(O)CC1CCN(CC(=O)NCc2ccc(Nc3nc4ccccc4[nH]3)cc2)C(=O)c2ccccc21 (centres undefined),
1.5 nM,O=C(O)CC1CCC(=O)N(CC(=O)NCC2CCC(Nc3nc4ccccc4[nH]3)CC2)c2ccccc21 (centres undefined),
500 nM,O=C(O)CCc1cc(=O)n(CC(=O)NCc2ccc(Nc3nc4ccccc4[nH]3)cc2)c2ccccc12,
50 nM,O=C(O)Cc1cc(=O)n(CC(=O)NCc2ccc(Nc3nc4ccccc4[nH]3)cc2)c2ccccc12,
10 nM,O=C(O)Cc1cc(=O)n(CC(=O)NCC2CCC(Nc3nc4ccccc4[nH]3)CC2)c2ccccc12 (centres undefined),
1000 nM,O=C(O)CCc1cc(=O)n(CC(=O)NCC2CCC(Nc3nc4ccccc4[nH]3)CC2)c2ccccc12 (trans isomer),
50 nM,O=C(O)CC1CC(=O)N(CC(=O)NCc2ccc(Nc3nc4ccccc4[nH]3)cc2)c2ccccc21 (centres undefined),
0.7 nM,O=C(O)CC1OC(=O)N(CC(=O)NCC2CCC(Nc3nc4ccccc4[nH]3)CC2)c2ccccc21 (centres undefined),IC50 [1]: > 10000 nM; inhibition [2]: 25%; Papp [3]: 3.23 ×10⁻⁶ cm/s
13 nM,O=C(O)CC1NC(=O)N(CC(=O)NCC2CCC(Nc3nc4ccccc4[nH]3)CC2)c2ccccc21 (trans isomer),
